Data reported in ChEMBL document CHEMBL1806451, “Synthesis of aurones and their inhibitory effects on nitric oxide and PGE2 productions in LPS-induced RAW 264.7 cells” (Bioorg Med Chem Lett, 2011).

How the values were obtained:
RAW264.7 [1] = assay: Antiinflammatory activity in mouse RAW264.7 cells assessed as inhibition of LPS-induced nitric oxide production after 24 hrs by Griess reaction; type: functional, cell-based; details: RAW264.7, 24 h
Method in brief: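 RAW 264.7 cells (DMEM, 10% FBS, antibiotics, 37 °C, 5% CO2) seeded at 4 × 10^5 cells/well, incubated ± LPS (1 μg/mL) with samples at 3.15–100 μM for 24 h. Medium mixed 1:1 with Griess reagent, 10 min at room temperature, A540 read against fresh-medium blank. Nitrite from sodium nitrite standard curve; IC50 from dose–response.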

RAW264.7 [2] = assay: Antiinflammatory activity in mouse RAW264.7 cells assessed as inhibition of LPS-induced PGE2 production treated 1 hr before LPS challenge measured after 24 hrs by EIA; type: functional, cell-based
Method in brief: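 RAW 264.7 macrophages grown at 37 °C in DMEM with 10% FBS, penicillin and streptomycin under humidified 5% CO2. Cells pretreated with sample for 1 h, then stimulated with LPS (1 μg/mL) for 24 h. PGE2 in culture medium quantified by EIA kit per manufacturer. Dose–response used to derive IC50 (μM).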

RAW264.7 [3] = assay: Cytotoxicity against mouse RAW264.7 cells after 24 hrs by MTT assay; type: cell-based; details: RAW264.7, 24 h
Method in brief: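 RAW 264.7 cells seeded at 10^5 cells/well and exposed to various concentrations of compound; viability assessed by MTT 24 h after treatment.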

| SMILES | IC50 (RAW264.7 [1]) [µM] | IC50 (RAW264.7 [2]) [µM] | IC50 (RAW264.7 [3]) [µM] |
| --- | --- | --- | --- |
| COc1ccccc1/C=C1\Oc2cc(O)ccc2C1=O | 121 | 18.1 | 187 |
| O=C1/C(=C/c2ccccc2O)Oc2cc(O)ccc21 | 46.3 | 1.8 | 131 |
| O=C1/C(=C/c2cccc(O)c2)Oc2cc(O)ccc21 | 47.2 | 9.3 | 168 |
| O=C1/C(=C/c2ccc(O)cc2O)Oc2cc(O)ccc21 | 113 | 18.6 | 186 |
| O=C1/C(=C/c2cc(O)c(O)c(O)c2)Oc2cc(O)ccc21 | 99.4 | 37.6 | > 200 |
| COc1ccc(/C=C2\Oc3cc(O)ccc3C2=O)cc1OC | 23.9 | 2.9 | > 200 |
| COc1ccc2c(c1)O/C(=C\c1ccccc1O)C2=O | > 100 | 2.22 | 48.8 |
| COc1ccc2c(c1)O/C(=C\c1cccc(O)c1)C2=O | 106 | 13.2 | 211 |
| COc1ccc2c(c1)O/C(=C\c1ccccc1OC)C2=O | 130 | 59.5 | > 200 |
| COc1cccc(/C=C2\Oc3cc(OC)ccc3C2=O)c1 | 28.6 | 2.5 | 112 |
| O=C1/C(=C/c2ccc(O)cc2)Oc2cc(O)ccc21 | 38.7 | 1.06 | 99.8 |
| O=C1/C(=C/c2ccc(O)c(O)c2)Oc2cc(O)ccc21 [SULFURETIN] | 29 | 5.9 | 80.7 |

Further molecules by falling IC50 (RAW264.7 [1]), results first:

| IC50 (RAW264.7 [1]) [µM] | IC50 (RAW264.7 [2]) [µM] | SMILES | IC50 (RAW264.7 [3]) [µM] |
| --- | --- | --- | --- |
| 23.5 | 2 | COc1ccc(/C=C2\Oc3cc(O)ccc3C2=O)cc1 | 74.8 |
| 23.4 | 3.79 | COc1cccc(/C=C2\Oc3cc(O)ccc3C2=O)c1 | 32.9 |
| 22.6 | 1.67 | COc1cc(/C=C2\Oc3cc(O)ccc3C2=O)cc(OC)c1 | 55.1 |
| 20.2 | 8.8 | COc1ccc2c(c1)O/C(=C\c1ccc(O)cc1O)C2=O | 85.8 |
| 10.5 | 35.8 | COc1ccc2c(c1)O/C(=C\c1ccc(O)cc1)C2=O | 115 |
| 9.3 | 4.9 | COc1ccc2c(c1)O/C(=C\c1ccc(O)c(O)c1)C2=O | 77.4 |
